Measured values: PubChem BioAssay AID624055 (Southern Research Specialized Biocontainment Screening …, 2012)
“And” between values parts separate entries of the source, which are not always exact repeats. Identical values can stand only once. The source made the active and inactive calls.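 The calls were made as follows: active = compounds specific to the target that block phage lysis by more than 30% when retested across doses; inactive = the rest, not confirmed on retesting.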

tested on: not listed separately; experiment: E. coli EV36 sensitization to T7 phage – EV36 K1 hybrid, OD600, round 6, dose response (AID 624055); conditions: E. coli EV36 T7 phage lysis, OD600; at 50 µM (top of the series)
In short: (§1)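 Material: Escherichia coli EV36, a K1:K-12 hybrid strain | Input: Overnight culture at 1:100 dilution | Detection: Absorbance at 600 nm | Measure: Inhibition of phage lysis by OD600 | Compound: Two-fold serial compound dilution series, 1% DMSO final | Incubation: 1.5 h compound pre-exposure, 3 h post-infection | Probe or stimulus: T7 phage infection after compound pre-exposure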

Row | Compound | phage lysis inhibition
1 | O=C(NCCc1ccncc1)c1ccc2ncsc2c1 | 127% (inactive)
2 | CC(C)(C)c1ccc(-c2cc(NC(=O)c3ccc(Br)s3)c(C(=O)O)s2)cc1 | -10.5% (inactive)
3 | O=C(NC1CCNCC1)c1ccc2ncsc2c1 | 135% (inactive)
4 | O=C(Nc1ccncc1)c1ccc2ncsc2c1 | 121% (inactive)
5 | O=C(Nc1cc(-c2ccc(OC(F)(F)F)cc2)sc1C(=O)O)c1cc2ccccc2o1 | -11.1% (inactive)
6 | O=C(NCc1ccncc1)c1ccc2ncsc2c1 | 128% (inactive)
7 | COc1cc2sc(NC(=O)c3ccc(Br)s3)nc2cc1F | -13% (inactive)
8 | O=C(Nc1cc(-c2ccc(OC(F)(F)F)cc2)sc1C(=O)O)c1cccc(F)c1 | -12.3% (inactive)
9 | O=C(Nc1cc(-c2ccc(OCCCC(F)(F)F)cc2)sc1C(=O)O)c1cc(Br)c(Br)o1 | -18.4% (inactive) and -21% (inactive)

tested on: E. coli EV36 T7 phage lysis, OD600; experiment: as above; conditions: not given
In short: as §1

Row | Compound | IC50 [µM]
10 | CCCCOc1ccc(-c2cc(NC(=O)c3c(F)cccc3F)c(C(=O)O)s2)cc1 | < 6.25
11 | [N-]=[N+]=NCCOc1ccc(-c2cc(NC(=O)c3c(F)cccc3F)c(C(=O)O)s2)cc1 | < 6.25
12 | CCCCOc1ccc(-c2cc(NC(=O)c3ccc(Br)o3)c(C(=O)O)s2)cc1 | < 6.25
13 | O=C(Nc1cc(-c2ccc(OCC(F)(F)F)cc2)sc1C(=O)O)c1ccc(Br)o1 | < 6.25
14 | CCCc1ccc(-c2cc(NC(=O)c3ccc(Br)o3)c(C(=O)O)s2)cc1 | < 6.25
15 | O=C(O)c1sc(-c2ccc(OCCCC(F)(F)F)cc2)cc1NC(=O)c1c(F)cc(F)cc1F | < 6.25
16 | CCCOc1ccc(-c2cc(NC(=O)c3c(F)cc(F)cc3F)c(C(=O)O)s2)cc1 | < 6.25
17 | CCCCOc1ccc(-c2cc(NC(=O)c3cc(Br)c(Br)o3)c(C(=O)O)s2)cc1 | < 6.25
18 | O=C(O)c1sc(-c2ccc(OCC(F)(F)F)cc2)cc1NC(=O)c1c(F)cc(F)cc1F | < 6.25
19 | O=C(Nc1ccncc1)c1ccc2ncsc2c1 | < 6.25
20 | CCOc1ccc(-c2cc(NC(=O)c3c(F)cccc3C(F)(F)F)c(C(=O)O)s2)cc1 | < 6.25
21 | CCCc1ccc(-c2cc(NC(=O)c3cc(Br)c(Br)o3)c(C(=O)O)s2)cc1 | < 6.25
22 | CCCc1ccc(-c2cc(NC(=O)c3c(F)cccc3F)c(C(=O)O)s2)cc1 | < 6.25
23 | O=C(Nc1cc(-c2ccc(OCCCC(F)(F)F)cc2)sc1C(=O)O)c1ccc(Br)o1 | < 6.25
24 | O=C(O)c1sc(-c2ccc(OC(F)(F)F)cc2)cc1NC(=O)c1c(F)cccc1F | < 6.25
25 | CCCCOc1ccc(-c2cc(NC(=O)c3c(F)cc(F)cc3F)c(C(=O)O)s2)cc1 | < 6.25
26 | CCOc1ccc(-c2cc(NC(=O)c3c(F)cc(F)cc3F)c(C(=O)O)s2)cc1 | < 6.25
27 | O=C(O)c1sc(-c2ccc(OCCC(F)(F)F)cc2)cc1NC(=O)c1c(F)cccc1F | < 6.25
28 | O=C(O)c1sc(-c2ccc(OCC(F)(F)F)cc2)cc1NC(=O)c1c(F)cccc1F | < 6.25
29 | O=C(O)c1sc(-c2ccc(OCCC(F)(F)F)cc2)cc1NC(=O)c1c(F)cc(F)cc1F | < 6.25
30 | O=C(Nc1cc(-c2ccc(OC(F)(F)F)cc2)sc1C(=O)O)c1ccc(Br)o1 | < 6.25
31 | O=C(O)c1sc(-c2ccc(OCCCC(F)(F)F)cc2)cc1NC(=O)c1c(F)cccc1F | < 6.25
32 | CCOc1ccc(-c2cc(NC(=O)c3c(F)cccc3F)c(C(=O)O)s2)cc1 | < 6.25
33 | COc1ccc2nc(NC(=O)c3ccc(Br)s3)sc2c1 | < 0.21
34 | CCCc1ccc(-c2cc(NC(=O)c3c(F)cc(F)cc3F)c(C(=O)O)s2)cc1 | < 6.25
35 | O=C(Nc1cc(-c2ccc(OCCC(F)(F)F)cc2)sc1C(=O)O)c1ccc(Br)o1 | < 6.25
